From ChEMBL document CHEMBL1133575 (J Med Chem, 2000) come the findings set out here.

Experiment [1] addresses Sodium-dependent dopamine transporter (Homo sapiens, UniProt Q01959). Put plainly: Binding Affinity to cocaine site of dopamine transporter in caudate nuclei which was homogenized and incubated with [3H]mazindol.
Experiment [2] has as its target T1, Sodium-dependent dopamine transporter (Rattus norvegicus, UniProt P23977). Description: Inhibition of [3H]DA Uptake at dopamine transporter in rat cortex was measured by liquid scintillation spectrometry. The experiment is classed as tissue-based.
Experiment [3] concerns the target Norepinephrine transporter (Rattus norvegicus, UniProt Q9WTR4). Description: Compound was tested for Inhibition of [3H]NE Uptake in rat parietal/occipital cortex. A digest of the protocol: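 [3H]NE uptake used rat parietal/occipital cortex synaptosomes in modified KRH buffer. Drug was preincubated for 30 min at 37 °C, then radiolabel was added for 5 min. Uptake was stopped with cold sodium-free buffer, filtered and counted by liquid scintillation. Specific uptake was defined with 1 uM desipramine.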

For experiment [4], the target named is Sodium-dependent serotonin transporter (Rattus norvegicus, UniProt P31652). Description: Compound was tested for Inhibition of [3H]5-HT Uptake in rat mid brain. The format is tissue-based. A digest of the protocol:
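[3H]5-HT uptake used rat midbrain synaptosomes in modified KRH buffer. Drug was preincubated for 30 min at 37 °C, then tritiated substrate was added for 5 min. Uptake was stopped in cold sodium-free buffer, filtered and counted by scintillation. Specific uptake was defined with 10 uM fluoxetine.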

Experiment [5] has as its target T1, Sodium-dependent dopamine transporter. Description: Inhibition of [3H]DA Uptake at Dopamine transporter in rat cortex was measured by liquid scintillation spectrometry. The experiment is classed as tissue-based.
Experiment [6] has the same target. Put plainly: Binding Affinity to cocaine site of Dopamine transporter in caudate nuclei which was homogenized and incubated with [3H]mazindol. The essentials:
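Rat striatal membranes, washed in KRH buffer (pH 7.4, with 0.01 mM nialamide) and frozen at −80 °C, thawed at 75–125 ug protein/mL. Incubated with [3H]mazindol plus competitor for 60 min at 4 °C. […] Separated by GF/C filtration and counted by scintillation. IC50 fitted with LIGAND.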

By Ki is commonly meant the equilibrium dissociation constant of an inhibitor or competing ligand from its target. Low readings indicate tighter binding, high ones weaker binding.

Sodium-dependent dopamine transporter (Homo sapiens, UniProt Q01959), sequence (Q01959 whole entry): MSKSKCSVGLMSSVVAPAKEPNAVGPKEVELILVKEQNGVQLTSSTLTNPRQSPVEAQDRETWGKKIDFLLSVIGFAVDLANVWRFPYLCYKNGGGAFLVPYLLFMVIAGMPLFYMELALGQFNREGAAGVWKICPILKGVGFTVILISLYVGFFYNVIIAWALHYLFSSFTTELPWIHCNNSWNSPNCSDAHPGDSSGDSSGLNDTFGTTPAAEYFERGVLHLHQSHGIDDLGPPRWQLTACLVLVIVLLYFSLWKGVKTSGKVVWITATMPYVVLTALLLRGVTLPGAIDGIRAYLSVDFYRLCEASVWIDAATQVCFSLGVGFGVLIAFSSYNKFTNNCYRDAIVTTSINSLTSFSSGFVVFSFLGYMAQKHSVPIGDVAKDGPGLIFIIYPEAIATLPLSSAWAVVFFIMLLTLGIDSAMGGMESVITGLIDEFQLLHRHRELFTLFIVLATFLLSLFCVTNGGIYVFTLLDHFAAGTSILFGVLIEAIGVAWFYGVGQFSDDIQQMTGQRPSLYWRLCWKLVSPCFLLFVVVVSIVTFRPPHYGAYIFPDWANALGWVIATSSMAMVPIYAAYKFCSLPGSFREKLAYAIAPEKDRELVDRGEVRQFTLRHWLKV
T1 sequence (P23977 whole entry): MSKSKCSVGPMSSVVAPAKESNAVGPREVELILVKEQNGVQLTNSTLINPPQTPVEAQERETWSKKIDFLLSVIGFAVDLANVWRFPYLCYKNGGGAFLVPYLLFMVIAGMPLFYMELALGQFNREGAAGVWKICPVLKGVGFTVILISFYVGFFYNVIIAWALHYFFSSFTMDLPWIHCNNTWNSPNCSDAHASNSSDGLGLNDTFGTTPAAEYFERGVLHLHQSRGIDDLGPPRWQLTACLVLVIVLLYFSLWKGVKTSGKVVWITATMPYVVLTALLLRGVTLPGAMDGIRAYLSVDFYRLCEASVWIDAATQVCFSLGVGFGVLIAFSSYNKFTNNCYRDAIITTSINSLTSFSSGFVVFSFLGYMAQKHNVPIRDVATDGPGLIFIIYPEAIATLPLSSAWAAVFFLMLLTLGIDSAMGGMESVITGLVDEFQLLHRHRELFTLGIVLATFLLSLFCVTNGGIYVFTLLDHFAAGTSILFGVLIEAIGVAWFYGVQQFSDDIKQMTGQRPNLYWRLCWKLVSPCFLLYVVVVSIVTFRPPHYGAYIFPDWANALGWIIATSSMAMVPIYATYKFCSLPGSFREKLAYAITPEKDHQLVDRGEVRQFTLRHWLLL
Sodium-dependent serotonin transporter, sequence (P31652 whole entry): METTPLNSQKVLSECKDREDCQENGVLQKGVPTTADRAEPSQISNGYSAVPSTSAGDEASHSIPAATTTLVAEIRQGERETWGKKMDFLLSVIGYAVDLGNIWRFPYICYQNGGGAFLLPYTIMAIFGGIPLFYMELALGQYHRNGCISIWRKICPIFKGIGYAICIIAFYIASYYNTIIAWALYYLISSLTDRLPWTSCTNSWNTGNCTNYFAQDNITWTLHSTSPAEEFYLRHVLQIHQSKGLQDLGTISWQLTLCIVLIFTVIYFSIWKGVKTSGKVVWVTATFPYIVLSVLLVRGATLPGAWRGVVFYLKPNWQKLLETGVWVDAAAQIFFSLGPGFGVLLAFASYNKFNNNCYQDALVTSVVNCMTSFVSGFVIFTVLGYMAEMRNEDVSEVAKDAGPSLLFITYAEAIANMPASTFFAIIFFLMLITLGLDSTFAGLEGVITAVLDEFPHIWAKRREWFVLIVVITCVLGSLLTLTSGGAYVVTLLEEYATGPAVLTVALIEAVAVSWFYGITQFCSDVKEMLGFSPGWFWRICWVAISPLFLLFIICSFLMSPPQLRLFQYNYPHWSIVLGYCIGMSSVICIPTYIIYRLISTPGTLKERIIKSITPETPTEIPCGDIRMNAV
Norepinephrine transporter, sequence (Q9WTR4 whole entry): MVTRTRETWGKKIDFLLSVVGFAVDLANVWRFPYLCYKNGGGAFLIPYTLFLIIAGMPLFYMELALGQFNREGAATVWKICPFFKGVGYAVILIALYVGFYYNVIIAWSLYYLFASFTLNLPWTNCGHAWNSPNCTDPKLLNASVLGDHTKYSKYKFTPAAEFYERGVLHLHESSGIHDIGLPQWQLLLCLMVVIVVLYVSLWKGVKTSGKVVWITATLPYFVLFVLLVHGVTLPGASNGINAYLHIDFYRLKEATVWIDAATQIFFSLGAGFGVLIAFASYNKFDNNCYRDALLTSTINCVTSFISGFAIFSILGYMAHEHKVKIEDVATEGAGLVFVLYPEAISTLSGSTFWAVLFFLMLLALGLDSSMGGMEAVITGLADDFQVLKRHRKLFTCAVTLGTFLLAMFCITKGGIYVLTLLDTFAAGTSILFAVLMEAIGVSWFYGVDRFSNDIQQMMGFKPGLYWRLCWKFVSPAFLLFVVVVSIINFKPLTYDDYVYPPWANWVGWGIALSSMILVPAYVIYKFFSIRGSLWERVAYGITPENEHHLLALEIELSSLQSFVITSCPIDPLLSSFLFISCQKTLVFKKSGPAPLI

Consider `CN1CCC(O)(c2ccc(Cl)cc2Cl)C([C@@H](O)c2ccc(Cl)cc2Cl)C1` (stereo not given in full), for which the Ki worked out at 4.35 µM in experiment [1] and 7.52 µM in experiment [2].
In experiment [2], `Cc1ccc(C2OC(=O)OC3(c4ccc(C)cc4)CCN(C)CC23)cc1` (stereo not given) had a Ki of 9.48 µM.
For `CN1CCC(O)(c2ccc(Cl)c(Cl)c2)C(C(=O)c2ccc(Cl)c(Cl)c2)C1` (stereo not given), the inhibitory constant (Ki) in experiment [1] worked out at 0.0109 µM; in experiment [2], 0.051 µM; in experiment [3], 0.177 µM; in experiment [4], 2.38 µM.
On to `CN1CCC(O)(c2ccccc2)C(C(=O)c2ccccc2)C1` (stereo not given), for which the inhibitory constant (Ki) in experiment [5] turned out to be 2.59 µM; in experiment [6] it was 4.42 µM.
Turning to `CN1CCC(O)(c2ccc(Cl)cc2Cl)C(C(=O)c2ccc(Cl)cc2Cl)C1` (stereo not given), in experiment [2], the Ki stood at 5.85 µM. This lies in the single-digit micromolar range.
Consider `Cc1ccc(C(=O)C2CN(C)CCC2(O)c2ccc(C)cc2)cc1` (stereo not given), for which the Ki in experiment [5] was 0.36 µM; in experiment [3], 3.86 µM; in experiment [4], 1.63 µM; in experiment [6] it was 0.492 µM.
On to `CN1CCC(O)(c2ccc(Cl)c(Cl)c2)C([C@@H](O)c2ccc(Cl)c(Cl)c2)C1` (stereo not given in full), for which the Ki was 4.14 µM in experiment [1] and 4.22 µM in experiment [2].
Take `Cc1ccc([C@H](O)C2CN(C)CCC2(O)c2ccc(C)cc2)cc1` (stereo not given in full): the inhibition constant Ki in experiment [1] was 10.7 µM; in experiment [2] it was 15.8 µM.
The like results for `CN1CCC(O)(c2ccc(F)cc2)C(C(=O)c2ccc(F)cc2)C1` (stereo not given) [FLAZALONE] were, in that order, 5.7 µM and 4.2 µM.
